Assay results from PubChem BioAssay AID493134 (Broad Institute, 2011).
Several values for one entry are separate records, joined by “and”; a condition that tells them apart may be missing. Equal values may be shown once. Activity calls are given as the source filed them.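 How the source made its calls: active means growth inhibition with fitted half-maximal dose at or below ten times the top tested dose; inconclusive means flat curve with inhibition of 30 to 70%, or poor fit; inactive means the rest.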

Test system: not listed separately
Experiment: growth inhibition of C. albicans without azole, dose response, counter-screen for antifungal drug resistance project, CaCi-2 strain, Alamar Blue, dry powder, set 7 (AID 493134)
Details: C. albicans CaCi-2 growth, Alamar Blue fluorescence, 48 h; at 19.5 µM (top of the series)
Outline: (§1)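 System: Fluconazole-resistant clinical Candida albicans isolate CaCi-2 | Doses: Pinned test compound | Incubation: Compound exposure 48 h at 37 °C unshaken, dye 2 h room temperature | Technique: Alamar Blue fluorescence, 1:200 final, Ex 544 nm, Em 590 nm | Read-out basis: Relative yeast growth from fluorescence, loss marking intrinsic toxicity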

Compound | activity change, negative = inhibition
COC(=O)Cn1nc(-c2cncnc2)c2ccccc21 | 7.98% (inactive)

Same assay, conditions: C. albicans CaCi-2 growth, Alamar Blue fluorescence, 48 h; at 26 µM (top of the series)

Compound | activity change, negative = inhibition
COC(=O)Cn1nc(-c2ccccc2)c2ccc(F)cc21 | 5.28% (inactive)
COC(=O)Cn1nc(-c2ccc(C(F)(F)F)cc2)c2ccccc21 | 4.42% (inactive)
COC(=O)Cn1nc(-c2ccccc2)c2ccccc21 | -5.47% (inactive)
CCOC(=O)Cn1nc(-c2ccccc2)c2ccccc21 | -5.31% (inactive)
CC(C)(C)OC(=O)Cn1nc(-c2ccccc2)c2ccccc21 | -0.465% (inactive)
O=C(Cn1c2ccccc2c2nc3n(c(=O)c21)CCS3)N1CCCC1 | -14.3% (inactive) and -26.7% (inactive)
COC(=O)Cn1nc(-c2ccccc2)c2ccc(C)cc21 | 0.047% (inactive)
COC(=O)Cn1nc(-c2ccccc2)c2cc(C)ccc21 | 2.54% (inactive)
COC(=O)Cn1nc(-c2cccc(OC)c2)c2ccccc21 | -0.691% (inactive)
O=C(Cn1nc(-c2ccccc2)c2ccccc21)Oc1ccccc1 | 6.4% (inactive)
COC(=O)Cn1nc(-c2cccc(F)c2)c2ccccc21 | 16% (inactive)
COC(=O)Cn1nc(-c2ccccc2)c2ccc(OC)cc21 | -26.5% (inactive)
COC(=O)Cn1nc(-c2cccc(C)c2)c2ccccc21 | 7.2% (inactive)
COC(=O)Cn1nc(-c2ccccc2C)c2ccccc21 | -21.2% (inactive)
CN(C)C(=O)Cn1nc(-c2ccccc2)c2ccccc21 | -25% (inactive)
N#CCn1nc(-c2ccccc2)c2ccccc21 | 11% (inactive)
c1ccc(-c2nn(Cc3nn[nH]n3)c3ccccc23)cc1 | 9.64% (inactive)
COC(=O)Cn1nc(-c2ccccc2OC)c2ccccc21 | -23.3% (inactive)
COC(=O)Cn1nc(-c2ccccc2)c2ccc(C#N)cc21 | 21.8% (inactive)
COC(=O)Cn1nc(-c2ccccc2)c2cc(F)ccc21 | -6.49% (inactive)
CC(C)OC(=O)Cn1nc(-c2ccccc2)c2ccccc21 | -0.006% (inactive)
COCCn1nc(-c2ccccc2)c2ccccc21 | -0.717% (inactive)

Test system: C. albicans CaCi-2 (fluconazole-resistant clinical isolate) growth, Alamar Blue fluorescence, 48 h
Experiment: as above
Details: not given
Outline: as §1

Compound | AC50
COC(=O)Cn1nc(-c2ccccc2)c2ccc(C(F)(F)F)cc21 | 16.4 µM
COC(=O)Cn1c2ccccc2c2nc3n(c(=O)c21)CCS3 | > 26 µM (inactive)
COC(=O)Cn1nc(-c2ccccc2)c2cc(OC)ccc21 | 20.3 µM
